One assay deals with HCT-116. Kind of assay: Cytotoxicity against multidrug-resistant human HCT116 cells at 1 uM by thymidine incorporation assay. Format: functional. The method, boiled down: (§1)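 HCT-116 cells were grown in IMDM and HCT-15 in RPMI 1640, each with L-glutamine, 10% FBS and penicillin-streptomycin, at 3000 cells/well. Compound was applied at 1 µM in 1% DMSO for 72 h total, with 3H-thymidine added for the final 16 h. Percent growth inhibition versus DMSO controls was scintillation-counted, averaging three wells in each of three assays.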
Background: Incorporation of labelled thymidine or its analogues reports DNA synthesis.

The subject of a further assay is HCT-15. Kind of assay: Cytotoxicity against multidrug-resistant human HCT15 cells at 1 uM by thymidine incorporation assay. In kind it is functional. The method, boiled down: as §1

Square brackets hold non-standard residues; d marks the D form. Peptide text beside a SMILES is read from it. * marks the point of attachment. Cbz = O=C(OCc1ccccc1)*; Bn = c1ccc(C*)cc1

A word on the inhibition: it is the percentage by which the read-out fell short of the control. A low value points to a response near the control.

Turning to `CC[C@H]1NC(=O)[C@H](C(C)C)NC(=O)[C@H](C(C)C)NC(=O)[C@H](Cc2ccccc2)NC(=O)[C@H](C(C)C)NC1=O` (HELM PEPTIDE1{F.V.V.[CC[C@@H](N[*:1])C(=O)[*:2]].V}$PEPTIDE1,PEPTIDE1,1:R1-5:R2$$$V2.0), the results for the inhibition at 1 µM in the assay on HCT-116 and with HCT-15 were 16% and 2%, respectively.

`CC(C)[C@@H]1NC(=O)[C@H](Cc2ccccc2)NC(=O)[C@H](C(C)C)NC(=O)[C@@H](COCc2ccccc2)NC(=O)[C@H](C(C)C)NC1=O` (cyclo(FVV[dS](Bn)V)): the inhibition at 1 µM is 17% in the assay on HCT-116 and 14% with HCT-15.

In the case of `CC(C)C[C@@H]1NC(=O)[C@H](CC(C)C)NC(=O)[C@@H](Cc2c[nH]c3ccccc23)NC(=O)[C@H](CC(C)C)NC(=O)[C@H](C(C)C)NC1=O` (HELM PEPTIDE1{L.L.V.L.[dW]}$PEPTIDE1,PEPTIDE1,1:R1-5:R2$$$V2.0), the inhibition at 1 µM with HCT-116 is 2%; in the assay on HCT-15 it was 9%.

Regarding `CC(C)C[C@@H]1NC(=O)[C@H](Cc2ccccc2)NC(=O)[C@H](CC(C)C)NC(=O)[C@@H](C(C)C)N(C)C(=O)[C@H](CC(C)C)NC1=O` (HELM PEPTIDE1{F.L.L.[CC(C)[C@H](C(=O)[*:2])N(C)[*:1]].L}$PEPTIDE1,PEPTIDE1,1:R1-5:R2$$$V2.0), the inhibition at 1 µM in the assay with HCT-116 is 19%; with HCT-15, 21%.

On to `CC(C)[C@@H]1NC(=O)[C@H](Cc2ccccc2)NC(=O)[C@H](C(C)C)NC(=O)[C@@H](C(C)C)NC(=O)[C@H](C(C)C)NC1=O` (HELM PEPTIDE1{F.V.V.[dV].V}$PEPTIDE1,PEPTIDE1,1:R1-5:R2$$$V2.0), for which the inhibition at 1 µM in the assay with HCT-116 is 19%; with HCT-15, 1%.

Take `CC(C)C[C@@H]1NC(=O)[C@H](Cc2ccccc2)NC(=O)[C@H](CC(C)C)NC(=O)[C@H](C(C)C)NC(=O)[C@H](CCCCN)NC1=O` (HELM PEPTIDE1{F.L.K.V.L}$PEPTIDE1,PEPTIDE1,1:R1-5:R2$$$V2.0): the inhibition at 1 µM with HCT-116 worked out at 23%; in the assay with HCT-15, 15%.

For `CC(C)C[C@@H]1C(=O)N[C@H](CC(C)C)C(=O)N[C@H](C(C)C)C(=O)N[C@H](CC(C)C)C(=O)N[C@H](Cc2ccccc2)C(=O)N1C` (HELM PEPTIDE1{[dF].[CC(C)C[C@H](C(=O)[*:2])N(C)[*:1]].[dL].[dV].[dL]}$PEPTIDE1,PEPTIDE1,1:R1-5:R2$$$V2.0), the inhibition at 1 µM in the assay on HCT-116 was determined as 42%; in the assay with HCT-15, 28%.

As to `CC(C)C[C@@H]1NC(=O)[C@H](C(C)C)N(C)C(=O)[C@H](CC(C)C)NC(=O)[C@H](CC(C)C)N(C)C(=O)[C@H](Cc2ccccc2)NC1=O` (HELM PEPTIDE1{F.[meL].L.[meV].L}$PEPTIDE1,PEPTIDE1,1:R1-5:R2$$$V2.0), the inhibition at 1 µM with HCT-116 turned out to be 18%; in the assay with HCT-15, 15%.

As for `CC(C)C[C@@H]1C(=O)N[C@H](CC(C)C)C(=O)N(C)[C@H](C(C)C)C(=O)N[C@H](CC(C)C)C(=O)N[C@H](Cc2ccccc2)C(=O)N1C` (HELM PEPTIDE1{[dF].[CC(C)C[C@H](C(=O)[*:2])N(C)[*:1]].[dL].[CC(C)[C@H](C(=O)[*:2])N(C)[*:1]].[dL]}$PEPTIDE1,PEPTIDE1,1:R1-5:R2$$$V2.0), the inhibition at 1 µM in the assay on HCT-116 was 43%; with HCT-15, 48%.

Turning to `CC(C)C[C@@H]1NC(=O)[C@H](Cc2ccccc2)NC(=O)[C@H](CC(C)C)NC(=O)[C@@H](Cc2ccccc2)NC(=O)[C@H](CC(C)C)NC1=O` (HELM PEPTIDE1{F.L.L.[dF].L}$PEPTIDE1,PEPTIDE1,1:R1-5:R2$$$V2.0), the inhibition at 1 µM in the assay on HCT-116 and with HCT-15 was 11% throughout.

For `CC(C)C[C@@H]1NC(=O)[C@H](Cc2ccccc2)NC(=O)[C@@H](Cc2ccccc2)N(C)C(=O)[C@H](C(C)C)NC(=O)[C@H](CCCCN)NC1=O` (HELM PEPTIDE1{F.L.K.V.[CN([C@H](Cc1ccccc1)C(=O)[*:2])[*:1]]}$PEPTIDE1,PEPTIDE1,1:R1-5:R2$$$V2.0), the inhibition at 1 µM with HCT-116 is 30%; in the assay with HCT-15, 26%.

On to `CC[C@@H]1NC(=O)[C@H](CC(C)C)NC(=O)[C@H](CC(C)C)NC(=O)[C@H](Cc2ccccc2)NC(=O)[C@@H](CC(C)C)NC1=O` (HELM PEPTIDE1{[Abu].[dL].F.L.L}$PEPTIDE1,PEPTIDE1,1:R1-5:R2$$$V2.0), for which the values for the inhibition at 1 µM in the assay with HCT-116 and with HCT-15 were 13% and 8%, respectively.

`CC(C)C[C@@H]1NC(=O)[C@H](Cc2ccccc2)NC(=O)[C@H](CC(C)C)NC(=O)[C@@H](C(C)C)NC(=O)[C@H](CCCCNC(=O)OCc2ccccc2)NC1=O` (cyclo(FLK(Cbz)[dV]L)): the results for the inhibition at 1 µM in the assay with HCT-116 and with HCT-15 were 16% and 3%, respectively.

For the molecule `CC(C)C[C@@H]1NC(=O)[C@H](C(C)C)NC(=O)[C@H](CC(C)C)NC(=O)[C@@H](CC(C)C)NC(=O)[C@H](Cc2ccccc2)NC1=O` (HELM PEPTIDE1{F.[dL].L.V.L}$PEPTIDE1,PEPTIDE1,1:R1-5:R2$$$V2.0), the inhibition at 1 µM in the assay on HCT-116 was determined as 45%; with HCT-15, 10%.

In the case of `CC(C)C[C@@H]1NC(=O)[C@@H](Cc2ccccc2)NC(=O)[C@H](C(C)C)NC(=O)[C@@H](CC(C)C)NC(=O)[C@@H](CC(C)C)NC1=O` (HELM PEPTIDE1{L.[dL].[dL].V.[dF]}$PEPTIDE1,PEPTIDE1,1:R1-5:R2$$$V2.0), the inhibition at 1 µM was 32% in the assay on HCT-116 and 0% with HCT-15.

Take `CC(C)C[C@@H]1NC(=O)[C@H](CC(C)C)NC(=O)[C@@H]2Cc3ccccc3CN2C(=O)[C@H](CC(C)C)NC(=O)[C@H](C(C)C)NC1=O` (HELM PEPTIDE1{L.L.V.L.[Tic]}$PEPTIDE1,PEPTIDE1,1:R1-5:R2$$$V2.0): the values for the inhibition at 1 µM in the assay on HCT-116 and with HCT-15 were 3% and 27%, respectively.

Turning to `CC(C)[C@@H]1NC(=O)[C@H](Cc2ccccc2)NC(=O)[C@@H](COCc2ccccc2)NC(=O)[C@H](C(C)C)NC(=O)[C@H](C(C)C)NC1=O` (cyclo(FVVV[dS](Bn))), the inhibition at 1 µM in the assay on HCT-116 stood at 25%; in the assay with HCT-15, 30%.

For `CC(C)C[C@H]1NC(=O)[C@@H](Cc2ccccc2)NC(=O)[C@@H](CC(C)C)NC(=O)[C@@H](C(C)C)N(C)C(=O)[C@@H](CC(C)C)NC1=O` (HELM PEPTIDE1{[dF].[dL].[dL].[CC(C)[C@H](C(=O)[*:2])N(C)[*:1]].[dL]}$PEPTIDE1,PEPTIDE1,1:R1-5:R2$$$V2.0), the inhibition at 1 µM came to 18% in the assay on HCT-116 and 31% in the assay on HCT-15.

Consider `CC(C)C[C@@H]1C(=O)N[C@H](Cc2ccccc2)C(=O)N[C@H](CC(C)C)C(=O)N[C@H](CC(C)C)C(=O)N[C@H](C(C)C)C(=O)N1C` (HELM PEPTIDE1{[dF].[dL].[dL].[dV].[CC(C)C[C@H](C(=O)[*:2])N(C)[*:1]]}$PEPTIDE1,PEPTIDE1,1:R1-5:R2$$$V2.0), for which the values for the inhibition at 1 µM in the assay on HCT-116 and in the assay with HCT-15 were 1% and 4%, respectively.

On to `CC(C)[C@@H]1NC(=O)[C@H](CC2CCCCC2)NC(=O)[C@H](CO)NC(=O)[C@H](Cc2ccccc2)NC(=O)[C@@H](Cc2ccccc2)N(C)C1=O` (HELM PEPTIDE1{[Cha].V.[CN([C@H](Cc1ccccc1)C(=O)[*:2])[*:1]].F.S}$PEPTIDE1,PEPTIDE1,1:R1-5:R2$$$V2.0), for which the inhibition at 1 µM was found to be 34% in the assay on HCT-116 and 20% with HCT-15.

As for `CC(C)C[C@@H]1NC(=O)[C@H](C)NC(=O)[C@H](CC(C)C)NC(=O)[C@H](CC(C)C)NC(=O)[C@H](Cc2ccccc2)NC1=O` (HELM PEPTIDE1{A.L.F.L.L}$PEPTIDE1,PEPTIDE1,1:R1-5:R2$$$V2.0), the inhibition at 1 µM in the assay on HCT-116 turned out to be 23%; in the assay on HCT-15, 40%.

As to `CC(C)C[C@@H]1NC(=O)CN(C)C(=O)[C@H](Cc2ccccc2)NC(=O)[C@H](C(C)C)NC(=O)[C@@H](C(C)C)NC1=O` (HELM PEPTIDE1{F.[Sar].L.[dV].V}$PEPTIDE1,PEPTIDE1,1:R1-5:R2$$$V2.0), the results for the inhibition at 1 µM in the assay with HCT-116 and in the assay on HCT-15 were 20% and 18%, respectively.

Turning to `CC(C)C[C@@H]1NC(=O)[C@@H](C(C)C)N(C)C(=O)[C@H](CC(C)C)NC(=O)[C@@H](CC(C)C)NC(=O)[C@H](Cc2ccccc2)NC1=O` (HELM PEPTIDE1{F.[dL].L.[CC(C)[C@H](C(=O)[*:2])N(C)[*:1]].L}$PEPTIDE1,PEPTIDE1,1:R1-5:R2$$$V2.0), the results for the inhibition at 1 µM with HCT-116 and in the assay on HCT-15 were 38% and 14%, respectively.

Turning to `CC(C)C[C@@H]1NC(=O)[C@H](C(C)C)NC(=O)[C@H](CC(C)C)N(C)C(=O)[C@H](CC(C)C)NC(=O)[C@H](Cc2ccccc2)NC1=O` (HELM PEPTIDE1{F.L.[meL].V.L}$PEPTIDE1,PEPTIDE1,1:R1-5:R2$$$V2.0), the figures for the inhibition at 1 µM in the assay with HCT-116 and in the assay on HCT-15 were 30% and 57%, respectively.

Turning to `CC(C)C[C@@H]1NC(=O)[C@@H](Cc2ccccc2)NC(=O)[C@@H](CC(C)C)NC(=O)[C@@H](C(C)C)NC(=O)[C@H](CCCCNC(=O)OCc2ccccc2)NC1=O` (cyclo(K(Cbz)[dV][dL][dF]L)), the inhibition at 1 µM with HCT-116 came to 22%; in the assay with HCT-15, 13%.

On to `CC(C)C[C@@H]1NC(=O)[C@H](Cc2ccccc2)NC(=O)[C@@H](Cc2ccccc2)NC(=O)[C@H](C(C)C)NC(=O)[C@H](CC(C)C)NC1=O`, for which the inhibition at 1 µM was 35% in the assay with HCT-116 and 14% in the assay on HCT-15.

For the molecule `CC[C@@H]1NC(=O)[C@H](CC(C)C)NC(=O)[C@H](CC(C)C)NC(=O)[C@H](Cc2ccccc2)NC(=O)[C@H](CC(C)C)NC1=O` (HELM PEPTIDE1{[Abu].L.F.L.L}$PEPTIDE1,PEPTIDE1,1:R1-5:R2$$$V2.0), the inhibition at 1 µM was determined as 1% in the assay with HCT-116 and 8% in the assay on HCT-15.

On to `CC(C)C[C@@H]1NC(=O)[C@@H](C(C)C)NC(=O)[C@H](CC(C)C)NC(=O)[C@H](CC(C)C)N(C)C(=O)[C@H](Cc2ccccc2)NC1=O` (HELM PEPTIDE1{F.[meL].L.[dV].L}$PEPTIDE1,PEPTIDE1,1:R1-5:R2$$$V2.0), for which the inhibition at 1 µM in the assay with HCT-116 was determined as 38%; with HCT-15, 19%.

Regarding `CC(C)C[C@@H]1NC(=O)[C@@H](Cc2ccccc2)NC(=O)[C@@H](CC(C)C)NC(=O)[C@@H](C(C)C)NC(=O)[C@H](CCCCN)NC1=O` (HELM PEPTIDE1{K.[dV].[dL].[dF].L}$PEPTIDE1,PEPTIDE1,1:R1-5:R2$$$V2.0), the inhibition at 1 µM in the assay on HCT-116 is 2%; in the assay on HCT-15, 17%.

For the origin of these results see ChEMBL document CHEMBL1140733, “Comprehensive study of sansalvamide A derivatives and their structure-activity relationships against drug-resistant colon cancer cell lines” (J Med Chem, 2008).
